From PubChem BioAssay
Shown are actives, neighbours in structure and some others; about 3.9% of the full set was active somewhere.
tim10-1 inh = growth inhibitors of tim10-1 mutant yeast; inhibition, % at 20 µM; 2.2% of 330,000 active; S. cerevisiae tim10-1 ts strain growth, BacTiter-Glo, 24 h;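 active means inhibition of at least 40%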;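 further: mutant grown at 25 °C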
TIM10 inh = TIM10 yeast growth inhibition. S. cerevisiae TIM10 strain growth, BacTiter-Glo luminescence, 24 h. inhibition, % at 10 µM. 1.4% of 330,000 active. AID 463195;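 active means inhibition of 40% or more at the single tested concentration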;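 further: wild-type TIM10 isogenic control strain grown at permissive 25 °C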
XBP1 UPR activ = adaptive UPR (XBP1) activation; CHO-XBP1 luciferase reporter, IRE1-XBP1 UPR activation, luminescence; percent of tunicamycin response, DMSO as zero; AID 463104; activation, % at 20 µM; 0.33% of 330,000 active;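 active means versus positive control, 20 µM dose yields 30% or more activation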
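Assay system: IRE1-XBP1 luciferase reporter CHO line. Input: 1000 cells/well. Buffer or medium: F12 with 10% serum. Doses: 20 µM, 1% DMSO. Times: overnight seeding at 37 °C, 6 h compound treatment at 37 °C. Technique: Steady-Glo luciferase glow luminescence, 10 min after reagent addition.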
tim23-1 inh = inhibits growth of tim23-1 mutant yeast | S. cerevisiae tim23-1 growth, BacTiter-Glo luminescence, 24 h | inhibition, % at 20 µM | 1.3% of 330,000 active;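 active means growth inhibition of the mutant yeast at or above 50%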;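 further: temperature-sensitive mutant grown at 25 °C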
CHOP UPR activ = apoptotic UPR (CHOP) activation | CHO-CHOP luciferase reporter, luminescence; percent of tunicamycin response over DMSO baseline | 0.34% of 330,000 active | activation, % at 10 µM | AID 449763;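 active means at 10 µM dose, activation of 40% or more, normalized to positive control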
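Evaluation: % reporter activation, DMSO baseline versus tunicamycin full activation; System: CHO-CHOP luciferase reporter cell line; Input: 500 cells/well; Incubation: 6 h compound treatment, 37 °C; Measured by: Steady-Glo luciferase luminescence; Dosing: one dose, 10 µM in 0.5% DMSO; Buffer or medium: F12 medium, 10% FBS; Benchmarks: positive tunicamycin 10 µg/mL, negative DMSO alone.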
tim10-1 conf = tim10-1 yeast growth inhibition, confirmed; S. cerevisiae tim10-1 ts strain growth, BacTiter-Glo, 24 h; AID 463213; 56% of 7,400 active; shares compounds with tim10-1 inh; inhibition, % at 20 µM;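 active means inhibition of yeast growth at or above a set limit in either of two repeat tests at 20 µM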;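 further: tim10-1 mutant grown at permissive 25 °C to find synthetic lethal compounds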
tim10 confirm = confirmation of TIM10 yeast growth inhibitors; shares compounds with TIM10 inh; S. cerevisiae tim10 strain growth, BacTiter-Glo luminescence, 24 h; inhibition, % at 10 µM; 63% of 4,600 active; AID 463215;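 active means inhibition of yeast growth at or above a set limit in either of two replicates at 10 µM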; further: this counterscreen used the strain with wild-type TIM10
tim23-1 confirm = tim23-1 yeast growth inhibition, confirmed | shares compounds with tim23-1 inh | S. cerevisiae tim23-1 growth, BacTiter-Glo luminescence, 24 h | inhibition, % at 20 µM | 83% of 4,400 active | AID 463218;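 active means inhibition above about 39% in either of two replicate wells at 20 µM, limit read from the data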;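 further: temperature-sensitive tim23-1 mutant grown at 25 °C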
Of the large screens only hits and unclear results are named; the others gave an inactive call (follow-up assays come after a bar, where shown).

CN1/C(=C\C(=O)Nc2cccnc2)c2ccccc2CC1(C)C	none
O=C(COC(=O)c1ccc2c(c1)OCO2)NC1CCCCC1	none
Cc1ccc(S(=O)(=O)NC2=NCN(C(C)C)CN2)cc1	none
N/C(Cc1ccc([N+](=O)[O-])cc1)=N\OC(=O)c1cccc(Br)c1	tim10-1 inh 70.3, TIM10 inh 94.8, tim23-1 inh 91.0 | tim10-1 conf 42.8 | tim10 confirm 95.3 | tim23-1 confirm 86.1
COC(=O)c1c(NC(=O)CN2CCC3(O)CCCCC3C2c2ccc(OC)cc2OC)sc(C)c1C (stereo not drawn)	none
Cc1ccc2occ(C(=O)c3ccco3)c(=O)c2c1	tim10-1 inh 42.0, TIM10 inh 49.4, tim23-1 inh 70.9 | tim10-1 conf inactive | tim10 confirm inactive | tim23-1 confirm 51.1
Cc1ccc(C(=O)/C=C/c2ccc3ncccc3c2)cc1	tim10-1 inh 52.6, TIM10 inh 51.6, tim23-1 inh 68.9 | tim10-1 conf 52.3 | tim10 confirm 50.3 | tim23-1 confirm 46.8
COc1cc(/C=N/NC(=S)NC2CC3CCC2C3)ccc1O (stereo not drawn)	tim10-1 inh 42.3, TIM10 inh 49.0, tim23-1 inh 67.9 | tim10-1 conf inactive | tim10 confirm 43.0 | tim23-1 confirm 51.5
CCCN(c1nc(C)cc(OC)n1)S(=O)(=O)c1ccccc1	tim10-1 inh 43.9, tim23-1 inh 50.7 | tim10-1 conf inactive | tim23-1 confirm 39.9
COc1ccc2cc3cc(C(=O)N4CCN(c5ccccn5)CC4)oc3nc2c1	tim10-1 inh 43.8, TIM10 inh 55.1, tim23-1 inh 54.0 | tim10-1 conf inactive | tim10 confirm 58.8 | tim23-1 confirm inactive
O=C(COC(=O)CCN=C1NS(=O)(=O)c2ccccc21)NNC(=O)c1ccc(Cl)cc1	none
CSc1nc2cc(Oc3cccc(Cl)c3Cl)c(Cl)cc2[nH]1	tim10-1 inh 53.0, TIM10 inh 55.2, tim23-1 inh 74.5 | tim10-1 conf 50.8 | tim10 confirm 65.3 | tim23-1 confirm inactive
O=Cc1c[nH]c2cccc(OCc3ccccc3)c12	tim10-1 inh 58.7, tim23-1 inh 53.7 | tim10-1 conf 29.9 | tim23-1 confirm inactive
O=C(c1ccc(S(=O)(=O)N2CCCCCC2)cc1)N1CCN(c2ccccc2F)CC1	none
CC(C)(C)c1ccc(C(=O)O/N=C(\N)c2ccccc2)cc1	tim10-1 inh 57.2, TIM10 inh 82.5, tim23-1 inh 83.5 | tim10-1 conf 45.0 | tim10 confirm 91.8 | tim23-1 confirm 78.5
Cc1ccc(S(=O)(=O)N2CCC[C@H]2C(=O)OCC(=O)N2CCc3ccccc32)cc1	none
NC(=O)c1c(NC(=O)CSc2nc3c(c(C(F)(F)F)n2)CCc2ccccc2-3)sc2c1CCCC2	none
Fc1ccccc1-c1nc(NC2CCCC2)c2ccccc2n1	tim10-1 inh 52.4, TIM10 inh 52.5, tim23-1 inh 67.2 | tim10-1 conf 50.1 | tim10 confirm 48.4 | tim23-1 confirm 75.2
Cc1cc(C(=O)NCC(C)(C)N2CCOCC2)c(C)o1	none
COc1ccc(C(=O)O/N=C(\N)Cc2ccc(Cl)c(Cl)c2)cc1OC	tim10-1 inh 58.4, TIM10 inh 88.1, tim23-1 inh 70.0 | tim10-1 conf 34.2 | tim10 confirm inactive | tim23-1 confirm inactive
Cc1cc(C)nc(-n2nc(C)cc2NC(=O)CNCc2ccccc2)n1	none
COc1ccccc1-n1cnc2cc(NCc3cccs3)ccc21	tim10-1 inh 44.6, TIM10 inh 45.4, tim23-1 inh 56.2 | tim10-1 conf inactive | tim10 confirm inactive | tim23-1 confirm 70.6
Cc1cc(C)c(NC(=O)CN(C)C(=O)C2CC(=O)N(c3cccc4ccccc34)C2)c(C)c1 (stereo not drawn)	none
O=C(OCn1ncc(Cl)c(Cl)c1=O)c1cccc(C(F)(F)F)c1	tim10-1 inh 71.5, TIM10 inh 53.0, tim23-1 inh 73.7 | tim10-1 conf 72.2 | tim10 confirm 39.3 | tim23-1 confirm 71.8
Cc1ccc(Nc2ccc([N+](=O)[O-])nc2[N+](=O)[O-])cc1	tim10-1 inh 42.1, TIM10 inh 42.3, tim23-1 inh 52.8 | tim10-1 conf inactive | tim10 confirm inactive | tim23-1 confirm 43.4
Oc1ccccc1N=Cc1c(O)ccc2ccccc12	tim10-1 inh 41.9, tim23-1 inh 66.1 | tim10-1 conf inactive | tim23-1 confirm 78.5
Cc1oc2c(C)c3oc(=O)c(CCC(=O)NCCCn4ccnc4)c(C)c3cc2c1C	none
CN(C)/N=C/c1c(O)ccc2ccccc12	none
CC(C)(C)C(=O)O/N=C(\N)COc1cccc(Cl)c1	tim10-1 inh 40.3, TIM10 inh 67.1, tim23-1 inh 79.8 | tim10-1 conf inactive | tim10 confirm 74.2 | tim23-1 confirm 69.3
O=c1/c(=C/c2cccc3ccccc23)sc2ncnn12	tim10-1 inh 46.2, tim23-1 inh 68.7 | tim10-1 conf inactive | tim23-1 confirm 73.6
N/C(Cc1ccc(Cl)cc1)=N\OC(=O)c1ccccc1	tim10-1 inh 52.9, TIM10 inh 86.7, tim23-1 inh 68.8 | tim10-1 conf inactive | tim10 confirm inactive | tim23-1 confirm 44.2
O=C(O)c1ccc(/C=C/c2ccc3cccc(O)c3n2)cc1	none
Cc1cccc(OCC(=O)O/N=C(\N)Cc2ccc(Cl)cc2)c1	tim10-1 inh 57.3, TIM10 inh 72.1, tim23-1 inh 75.4 | tim10-1 conf 39.8 | tim10 confirm 83.6 | tim23-1 confirm 70.0
O=[N+]([O-])c1ccccc1COc1ccc(Cl)c2cccnc12	none
Cc1ccccc1NC(=O)CSc1nc(COc2ccccc2)nc2ccccc12	none
CC(=O)C1=C(C)N(Cc2ccccc2)C(=O)N[C@H]1c1cccc(C(F)(F)F)c1	none
c1ccc(NC2=NCCN2CC2CCCCCC2)cc1	none
CCN(c1ccccc1)S(=O)(=O)c1ccc(OC)c(NC(=O)CCc2nc3ccccc3c(=O)[nH]2)c1	none
O=C(NC12CC3CC(CC(C3)C1)C2)C12CC3CC(C1)CC(n1cnc(Cl)n1)(C3)C2	tim10-1 inh 65.3, TIM10 inh 45.9, tim23-1 inh 60.2 | tim10-1 conf 52.7 | tim10 confirm 45.5 | tim23-1 confirm 50.1
CN1/C(=C/C2CC(=O)N(c3ccc([N+](=O)[O-])cc3)C2=O)C(C)(C)c2ccccc21 (stereo not drawn)	tim10-1 inh 66.3, TIM10 inh 51.4, tim23-1 inh 51.1 | tim10-1 conf 61.7 | tim10 confirm 41.9 | tim23-1 confirm 66.0
